Laboratory results as given in ChEMBL document CHEMBL3864147, “Antioxidant and anti-inflammatory neolignans from the seeds of hawthorn” (Bioorg Med Chem Lett, 2016).

Assays:
[1] = Antiinflammatory activity in mouse RAW264.7 cells assessed as inhibition of LPS-induced TNFalpha production at 50 uM after 24 hrs by ELISA relative to control; format: functional; conditions: RAW264.7, 24 h
Summary of the method: (§1)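 RAW264.7 cells plated at 5 × 10^5/mL, pre-treated with samples at 100, 50, 10 or 1 µM, then stimulated with LPS (100 ng/mL) for 24 h. TNF-α in the medium measured by ELISA kit per manufacturer's instructions and quantified from a standard curve; silybin as positive control.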

[2] = Antiinflammatory activity in mouse RAW264.7 cells assessed as inhibition of LPS-induced nitric oxide production at 100 uM after 24 hrs by Griess assay relative to control; format: functional; conditions: RAW264.7, 24 h
Summary of the method: (§2)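 RAW264.7 cells (5 × 10^5/mL) pre-treated with samples at 100, 50, 10 or 1 µM, then LPS (100 ng/mL) for 24 h. Nitrite in medium measured by mixing with equal volume Griess reagent (1% sulfanilamide in 5% H3PO4, 0.1% N-naphthyl-ethylenediamine), 10 min at 37 °C, absorbance 540 nm; quantified against NaNO2 standard curve; minocycline as positive control.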

[3] = Antioxidant activity assessed as ferric ion reducing activity by measuring Fe2+ levels using fe3+-TPTZ at 3000 ug/ml after 30 mins by FRAP assay; format: functional
Summary of the method: (§3)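 FRAP reagent: 300 mM acetate buffer pH 3.6, 10 mM TPTZ in 40 mM HCl, 20 mM FeCl3. Sample (3000, 1500, 750, 375 µg/mL solutions) mixed with reagent, 30 min at 37 °C, absorbance 593 nm. Values expressed as µM Fe2+ from FeSO4 calibration curve (5–450 µM).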

[4] = Antioxidant activity assessed as ABTS radical scavenging activity after 30 mins; format: functional
Summary of the method: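 ABTS radical generated by 7 mM ABTS plus 2.4 mM potassium persulfate, 12 h dark at room temperature, diluted in ethanol to OD 0.700 at 734 nm. Samples at several concentrations mixed with ABTS+ solution, 30 min at 37 °C, read at 734 nm; ethanol blank; percent scavenging calculated relative to blank.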

[5] = Antiinflammatory activity in mouse RAW264.7 cells assessed as inhibition of LPS-induced TNFalpha production at 1 uM after 24 hrs by ELISA relative to control; format: functional; conditions: RAW264.7, 24 h; summary of the method: as §1
[6] = Antioxidant activity assessed as ferric ion reducing activity by measuring Fe2+ levels using fe3+-TPTZ at 375 ug/ml after 30 mins by FRAP assay; format: functional; summary of the method: as §3
[7] = Antiinflammatory activity in mouse RAW264.7 cells assessed as inhibition of LPS-induced TNFalpha production after 24 hrs by ELISA; format: functional, cell-based; conditions: RAW264.7, 24 h; summary of the method: as §1
Mus musculus = species: Mus musculus; test: Cytotoxicity against mouse RAW264.7 cells assessed as effect on cell viability at 100 uM preincubated for 1 hr followed by LPS stimulation measured after 24 hrs by MTT assay; format: toxicity, cell-based; conditions: raw264.7, 24 h
Summary of the method: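 RAW264.7 cells in DMEM with 10% FBS and penicillin/streptomycin at 37 °C, 5% CO2, seeded 5 × 10^5 cells/well; treated with samples (100 µM) 1 h, then LPS (100 ng/mL) 24 h. MTT (0.25 mg/mL) added for 4 h; formazan read at 540 nm; untreated cells as control.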

[8] = Antiinflammatory activity in mouse RAW264.7 cells assessed as inhibition of LPS-induced nitric oxide production at 10 uM after 24 hrs by Griess assay relative to control; format: functional; conditions: RAW264.7, 24 h; summary of the method: as §2
[9] = Antioxidant activity assessed as ferric ion reducing activity by measuring Fe2+ levels using fe3+-TPTZ at 750 ug/ml after 30 mins by FRAP assay; format: functional; summary of the method: as §3
[10] = Antiinflammatory activity in mouse RAW264.7 cells assessed as inhibition of LPS-induced nitric oxide production at 50 uM after 24 hrs by Griess assay relative to control; format: functional; conditions: RAW264.7, 24 h; summary of the method: as §2
[11] = Antioxidant activity assessed as ferric ion reducing activity by measuring Fe2+ levels using fe3+-TPTZ at 1500 ug/ml after 30 mins by FRAP assay; format: functional; summary of the method: as §3
[12] = Antiinflammatory activity in mouse RAW264.7 cells assessed as inhibition of LPS-induced TNFalpha production at 10 uM after 24 hrs by ELISA relative to control; format: functional; conditions: RAW264.7, 24 h; summary of the method: as §1
[13] = Antiinflammatory activity in mouse RAW264.7 cells assessed as inhibition of LPS-induced nitric oxide production at 1 uM after 24 hrs by Griess assay relative to control; format: functional; conditions: RAW264.7, 24 h; summary of the method: as §2
[14] = Antioxidant activity assessed as DPPH radical scavenging activity incubated in dark for 30 mins; format: functional
Summary of the method: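 Samples (0.4 mM stock, 5–40 µL series) and DPPH (2 mM stock, 20 µL) in ethanol, made to 200 µL with ethanol; incubated 30 min in dark at 37 °C; absorbance at 517 nm. Ethanol replaced sample as blank.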

[15] = Antiinflammatory activity in mouse RAW264.7 cells assessed as inhibition of LPS-induced TNFalpha production at 100 uM after 24 hrs by ELISA relative to control; format: functional; conditions: RAW264.7, 24 h; summary of the method: as §1
[16] = Antiinflammatory activity in mouse RAW264.7 cells assessed as inhibition of LPS-induced nitric oxide production after 24 hrs by Griess assay; format: functional, cell-based; conditions: RAW264.7, 24 h; summary of the method: as §2

| Structure (SMILES) | inhibition at 50 µM [1] [%] | inhibition at 100 µM [2] [%] | Activity [3] [µmol/L] | IC50 [4] [µM] | inhibition at 1 µM [5] [%] | Activity [6] [µmol/L] | IC50 [7] [µM] | Activity (Mus musculus) | inhibition at 10 µM [8] [%] | Activity [9] [µmol/L] | inhibition at 50 µM [10] [%] | Activity [11] [µmol/L] | inhibition at 10 µM [12] [%] | inhibition at 1 µM [13] [%] | IC50 [14] [µM] | inhibition at 100 µM [15] [%] | IC50 [16] [µM] |
| --- | --- | --- | --- | --- | --- | --- | --- | --- | --- | --- | --- | --- | --- | --- | --- | --- | --- |
| CCO[C@H](c1ccc(O[C@@H](CO)[C@@H](OC)c2ccc(O)c(OC)c2)c(OC)c1)[C@H](CO)c1ccc(O)c(OC)c1 | 13.2 | 56.2 | 129 | 6.3 | 0.2 | 34.5 | > 100 | Non-Toxic | 16.1 | 66.3 | 37.2 | 99.2 | 2.1 | 2.5 | 81.6 | 22.5 | 80.5 |
| CCO[C@H](c1ccc(O[C@@H](CO)[C@@H](O)c2ccc(O)c(OC)c2)c(OC)c1)[C@H](CO)c1ccc(O)c(OC)c1 | 14.2 | 55.1 | 135 | 7.9 | 0.4 | 33.5 | > 100 | Non-Toxic | 15.5 | 65.1 | 44.1 | 108 | -1.9 | 3.7 | 56.8 | 27.7 | 76.3 |
